Experimental data published in ChEMBL document CHEMBL1909513, “A double prodrug system for colon targeting of benzenesulfonamide COX-2 inhibitors” (Bioorg Med Chem Lett, 2011).

Experiments:
[1] = Secretory transport of the compound through transepithelial human Caco2 model; format: ADME, cell-based; conditions: Caco-2
[2] = Chemical stability of the compound in borate buffered saline assessed as half life of cyclization at pH 6.2; format: physicochemical
Summary of the method: (§1)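 Lactamization of the amino intermediate in borate-buffered saline, pH range 5–8, 37 °C, ionic strength 0.12 (figure legend gives I = 0.05). Parent loss and formation of parent drug and dihydroquinolone followed by HPLC, validated at 1.1–16.6 µM. Apparent first-order rate constants fitted by nonlinear regression, three determinations per pH; half-lives derived from these constants.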

[3] = Chemical stability of the compound in borate buffered saline assessed as half life of cyclization at pH 6.4; format: physicochemical; summary of the method: as §1
[4] = Chemical stability of the compound in borate buffered saline assessed as half life of cyclization at pH 5.52; format: physicochemical; summary of the method: as §1
[5] = Chemical stability of the compound in borate buffered saline assessed as half life of cyclization at pH 7.4; format: physicochemical; summary of the method: as §1
[6] = Chemical stability of the compound in borate buffered saline assessed as half life of cyclization at pH 6; format: physicochemical; summary of the method: as §1
[7] = Chemical stability of the compound in borate buffered saline assessed as half life of cyclization at pH 6.11; format: physicochemical; summary of the method: as §1
[8] = Chemical stability of the compound in borate buffered saline assessed as half life of cyclization at pH 6.28; format: physicochemical; summary of the method: as §1
[9] = Chemical stability of the compound in borate buffered saline assessed as half life of cyclization at pH 7; format: physicochemical; summary of the method: as §1
[10] = Dissociation constant, pKa of the compound; format: physicochemical

For `Cc1ccc(-c2cc(C(F)(F)F)nn2-c2ccc(S(N)(=O)=O)cc2)cc1` [CELECOXIB], the Papp B→A [1] was 12.4 ×10⁻⁶ cm/s.

`Cc1ccc(-c2cc(C(F)(F)F)nn2-c2ccc(S(=O)(=O)NC(=O)CCc3ccccc3N)cc2)cc1` gave a half-life [2] of 29.5 min, a half-life [3] of 60.3 min and a half-life [4] of 10.2 min. The half-life [5] was 632 min, the half-life [6] was 10.9 min and the half-life [7] was 15.2 min. The half-life [8] was 41.2 min and the half-life [9] was 130 min.

With `CCC(=O)NS(=O)(=O)c1ccc(-c2c(-c3ccccc3)noc2C)cc1` [PARECOXIB] the pKa [10] was 4.9.
